{
  "source": "paper PMC7048954",
  "about": "(Drug Design, Development and Therapy, 2020)",
  "key": {"[1]": {"tested_on": "HCV replicon (Huh 5.15NS, sub-genomic HCV RNA genotype 1b)", "test": "HCV RNA replication in replicon cells, real-time RT-PCR", "assay_type": "cell-based", "conditions": "Hepatitis C virus, GETYPE1B, read-out: inhibition in replicon assays", "how_it_was_run": "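Huh 5.15NS cells carrying subgenomic genotype 1b HCV RNA were seeded, left to attach overnight and treated in log phase for 48 h with compound (DMSO stock diluted into medium) or vehicle. Total RNA was extracted with Trizol and DNase-treated, then HCV RNA was measured by SYBR green real-time RT-PCR using ΔCT against GAPDH. EC50 came from sigmoidal regression, with 3–5 determinations per point and a known NS3-4A inhibitor as positive control.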"}, "Huh 5.15 replicon cells": {"tested_on": "Huh 5.15 replicon cells", "test": "MTT assay of cellular viability and proliferation", "assay_type": "cell-based, human", "how_it_was_run": "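Replicon cells were seeded semi-confluent, attached overnight, then given compound at 10 or 20 μM or vehicle, in triplicate or quadruplicate. MTT was added at 24 and 48 h and absorbance read at 570 nm. Blanks containing vehicle plus compound were subtracted, and viable cells were expressed relative to vehicle controls.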"}, "NS3 protease [2]": {"tested_on": "NS3 protease", "conditions": "compared with bilirubin; cited from earlier work"}, "NS3 protease [3]": {"tested_on": "NS3 protease", "conditions": "less effective for genotype 3; cited from earlier work"}, "[4]": {"target": "HCV NS3-4A protease genotype 1B (Hepatitis C virus genotype 1b, UniProt P26663)", "test": "Recombinant NS3-4A protease FRET assay", "assay_type": "biochemical", "conditions": "compared with biliverdin"}, "[5]": {"target": "NS3-4A protease V36M mutant (Hepatitis C virus genotype 1b, UniProt P26663, V1062M)", "test": "Mutant recombinant NS3-4A protease fluorometric assay, V36M", "assay_type": "biochemical, HCV", "conditions": "V36M vs WT", "how_it_was_run": "(§1)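 Recombinant wild-type and mutant NS3-4A proteases were run side by side in a SensoLyte FRET assay across a range of compound concentrations. Excitation/emission of 591/622, 490/520 or 340/490 nm was chosen empirically for each compound, and parallel compound-only wells corrected for autofluorescence. Compound came from DMSO stock diluted into assay buffer, with vehicle controls.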"}, "[6]": {"target": "NS3-4A protease T54A mutant (Hepatitis C virus genotype 1b, UniProt P26663, T1080A)", "test": "Mutant recombinant NS3-4A protease fluorometric assay, T54A", "assay_type": "biochemical, HCV", "conditions": "T54A vs WT", "how_it_was_run": "as §1"}, "[7]": {"target": "NS3-4A protease A156T mutant (Hepatitis C virus genotype 1b, UniProt P26663, A1182T)", "test": "Mutant recombinant NS3-4A protease fluorometric assay, A156T", "assay_type": "biochemical, HCV", "conditions": "A156T vs WT", "how_it_was_run": "as §1"}, "[8]": {"tested_on": "HCV proteins NS3-4A and core", "test": "Western blot for HCV proteins in infected Huh 7.5 cells and Huh 5.15NS replicons", "assay_type": "cell-based", "conditions": "MPP 10 µM; J6/JFH infected Huh 7.5 cells 48 hrs, Huh 5.15NS replicons 24 hrs", "how_it_was_run": "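Cells in log phase were treated with compound, then lysed. HCV proteins were detected by Western blot with anti-NS3-4A antibodies and enhanced chemiluminescence.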"}},
  "data": [
    {"smiles": "CC(C)(C)OC(=O)N[C@H]1CCCCC/C=C\\[C@@H]2C[C@@]2(C(=O)NS(=O)(=O)C2CC2)NC(=O)[C@@H]2C[C@@H](OC(=O)N3Cc4cccc(F)c4C3)CN2C1=O", "note": "[Danoprevir, reference compound]", "values": [
      {"measurement": "inhibition at 0.01 µM", "setting": "[1]", "value": "80 to 90", "unit": "%"},
      {"measurement": "effects on viable cells", "setting": "Huh 5.15 replicon cells; 24 or 48 hrs, concentrations equivalent or in excess of EC50", "value": "little if any effects"}
    ]},
    {"smiles": "C=CC1=C(C)/C(=C/C2=NC(=C\\c3[nH]c(/C=C4\\NC(=O)C(C)=C4C=C)c(C)c3CCC(=O)O)/C(CCC(=O)O)=C2C)NC1=O", "note": "[BV, biliverdin]", "values": [
      {"measurement": "IC50 for NS3 protease, fold less than BR", "setting": "NS3 protease [2]", "value": 30, "unit": "fold"}
    ]},
    {"smiles": "C=CC1=C(C)c2cc3[n-]c(cc4[n-]c(cc5nc(cc1n2)C(C)=C5C=C)c(C)c4CCC(=O)O)c(CCC(=O)O)c3C.[Fe+2]", "note": "[FePP, Iron protoporphyrin]", "values": [
      {"measurement": "reduction of viable cells", "setting": "Huh 5.15 replicon cells; 10 or 20 μM, by 48 hrs", "value": "12–19%"}
    ]},
    {"smiles": "C=C[C@@H]1C[C@]1(NC(=O)[C@@H]1C[C@@H]2CN1C(=O)[C@H](C(C)(C)C)NC(=O)O[C@@H]1C[C@H]1CCCCCc1nc3ccc(OC)cc3nc1O2)C(=O)NS(=O)(=O)C1CC1", "note": "[grazoprevir]", "values": [
      {"measurement": "difference in Ki, genotype 3 as compared to genotype 1", "setting": "NS3 protease [3]", "value": 90, "unit": "fold"}
    ]},
    {"smiles": "C=CC1=C(C)C2=Cc3c(C=C)c(C)c4[n]3[Zn][n]3c(c(C)c(CCC(=O)O)c3=CC3=NC(=C4)C(C)=C3CCC(=O)O)=CC1=N2", "note": "[ZnPP, Zn protoporphyrin]", "values": [
      {"measurement": "Ki, fold stronger than biliverdin", "setting": "[4]", "value": "10–20 fold"},
      {"measurement": "reduction of the amount of viable cells", "setting": "Huh 5.15 replicon cells; 10 or 20 μM, 24 and 48 hrs intervals", "value": "40–50%"},
      {"measurement": "inhibition of mutant protease compared to wild-type enzyme", "setting": "[5]", "value": "same fidelity as the wild-type enzyme"},
      {"measurement": "inhibition of mutant protease compared to wild-type enzyme", "setting": "[6]", "value": "same fidelity as the wild-type enzyme"},
      {"measurement": "inhibition of mutant protease compared to wild-type enzyme", "setting": "[7]", "value": "same fidelity as the wild-type enzyme"},
      {"measurement": "expression of HCV proteins NS3-4A and core (Western blot)", "setting": "[8]", "value": "decreased expression"}
    ]}
  ]
}
